# This is a sample that favours compounds with a hit; in the whole collection about 2.2% have one here.
# FLuc inhib CS – inhibits firefly luciferase, flagging false hits in luciferase inhibition screens | AID 1006 | actives 1.5% (n = 200,000) | ATPLite firefly luciferase biochemical luminescence, 10 min | inhibition, % at 10 µM | P08659;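 active = inhibition above about 50% when tested at 10 µM, limit read from the data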
# Target sequence (P08659 whole entry, looked up): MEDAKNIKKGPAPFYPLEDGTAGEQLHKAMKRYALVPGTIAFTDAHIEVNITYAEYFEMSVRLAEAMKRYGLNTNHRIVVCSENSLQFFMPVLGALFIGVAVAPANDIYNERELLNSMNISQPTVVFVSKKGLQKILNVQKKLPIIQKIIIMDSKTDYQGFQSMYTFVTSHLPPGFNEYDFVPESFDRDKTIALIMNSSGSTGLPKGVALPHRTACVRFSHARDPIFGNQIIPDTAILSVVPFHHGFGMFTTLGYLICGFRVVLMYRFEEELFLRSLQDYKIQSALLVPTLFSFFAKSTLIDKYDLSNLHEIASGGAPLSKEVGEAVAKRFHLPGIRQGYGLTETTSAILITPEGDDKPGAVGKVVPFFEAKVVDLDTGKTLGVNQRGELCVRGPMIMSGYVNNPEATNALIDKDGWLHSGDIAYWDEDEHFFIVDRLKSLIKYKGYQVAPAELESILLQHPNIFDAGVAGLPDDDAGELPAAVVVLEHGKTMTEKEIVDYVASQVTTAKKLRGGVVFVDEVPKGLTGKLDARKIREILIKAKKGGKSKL
# NF-kB expr up – NF-kB expression increase, human neuronal cells. NF-kB reporter expression; stronger effect = higher value. fold change at 12.5 µM. actives 1.6% (n = 190,000). AID 1239; in the data active = fold change above about 3.3
# APP 5'UTR act – APP 5'UTR luciferase reporter activation. SH-SY5Y APP 5'UTR luciferase reporter, luminescence; zero percent = DMSO vehicle wells. activation, % at 2 µM. actives 1% (n = 190,000). AID 1276;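 active = activation above a set limit, based on mean plus 3 SD of controls, cut at about 140% in these data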
# TRAIL sens C8 – caspase-8 TRAIL sensitization; NB7+C8 cells + TRAIL, ATPlite viability luminescence; inhibition (viability loss, TRAIL sensitization), % at 10 µM; actives 1% (n = 360,000);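 active = compounds causing at least 50% loss of cell viability in the single-dose screen, relative to plate controls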
# FLuc act counter – affects firefly luciferase, flagging false hits in luciferase stimulation screens | ATPlite luciferase biochemical, luminescence, 10 min; 0 = ATP-free wells, 1 = DMSO control | AID 1027 | P08659 | activation factor at 10 µM | 200,000 tested, under 10 active;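 active = luciferase activation factor, scaled between plate controls, of at least 2 with compound at 10 µM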
#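 Material: luciferase plus luciferin reagent, cell-free. Medium: PBS buffer for ATP. Also added: ATP substrate, dispensed from a 10.24 µM working solution in PBS. Doses: test compounds dosed from 2 mM stocks in 100% DMSO. Incubation: 10 min post-reagent at room temperature. Technique: light output (luminescence). Read-out basis: luminescence gain marking luciferase activators.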
# PPC-1+TRAIL kill – compounds killing PPC-1 cancer cells with TRAIL present (potentiator screen, no TRAIL-free arm); PPC-1 cells + TRAIL, ATPLite viability luminescence; cell killing (% activity), % at 4 µM or 5 µM; actives 0.41% (n = 220,000); AID 1443;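 active = cell killing above 50% in the first pass at 4 µM, then a duplicate retest at 5 µM averaging 50% or more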
# A number is an active result; - = inactive; . = not tested or not shown.
SMILES,FLuc inhib CS,NF-kB expr up,APP 5'UTR act,TRAIL sens C8,FLuc act counter,PPC-1+TRAIL kill
CC(C)c1ccc(Nc2ncccc2C(=O)O)cc1,67,-,140,-,-,-
CN=c1scc(-c2ccc(F)cc2)n1/N=C/c1ccc(O)c(O)c1,89.6,-,-,74.0,-,-
CC(=O)N1CCN(C(C(=O)Nc2c(C)cccc2C)c2cccc(F)c2)CC1 (stereo not given),.,.,.,-,.,.
CC1CCC/C(=C\Nc2ccc(C(=O)O)cc2)C1=O (stereo not given),-,3.82,139.2,-,-,-
CCc1nc2ccc(C(=O)NCc3ccc4c(c3)OCO4)cn2c1N(CCC(C)C)CCN(C)C,.,.,.,-,.,.
Oc1cc(NCc2ccc(F)cc2)cc2cccnc12,.,.,.,54,.,.
Cc1ccc(Nc2nnc(SCC(=O)NCCN3C(=O)CSC3=O)s2)cc1C,82,-,-,53,-,-
O=C1C=C(Nc2cccnc2)c2ccccc2C1=O,.,.,.,70,.,.
CC(C)c1ccc(NC(=O)C2Cc3c(-c4ccccc4Oc4ccccc4)ccnc3O2)cc1 (stereo not given),.,.,.,-,.,.
CC1C(=O)OC2C1CCC1(C)C3(C)C(=O)C=CC213 (stereo not given),.,.,.,-,.,.
C#CC(=O)CC1(CN(Cc2ccccc2)C(=O)OC(C)(C)C)CCCCC1,.,.,.,94,.,.
Cc1ccc2nc(-c3cccc(Br)c3)c(Cc3ccccn3)n2c1,.,.,.,-,.,.
COc1ccccc1C#Cc1cnc2c(c1)C(=O)N([C@H](C)CO)C[C@@H](C)[C@@H](CN(C)C(=O)c1ccc3c(c1)OCO3)O2,.,.,.,-,.,.
CCCCNC(=O)C1C(c2ccccc2)=Nc2ccccc2N1C(=O)c1ccc(C)cc1 (stereo not given),.,.,.,-,.,.
CCOC(=O)[C@]12CCC=C1N(Cc1ccc(Cl)cc1Cl)C(=O)[C@H](CC(=O)NCCCOC)C2,.,.,.,-,.,.
CC1(C(=O)Nc2ccc3c(c2)OCCO3)CSCC(=O)N1Cc1ccco1 (stereo not given),.,.,.,-,.,.
O=C(c1ccc(F)cc1)n1ccc(-c2cnc(-c3ccccc3)s2)n1,-,3.6,-,-,-,-
Cc1cc(C(=O)Nc2cccc(C(=O)O)c2)c(C)o1,-,-,-,-,-,-
Cc1nc(-c2ccc(NC(=O)/C=C\C(=O)O)cc2)cs1,-,-,-,-,-,-
CN(C)c1ccc(C=C2SC(=S)NC2=O)cc1,.,.,.,-,.,.
CC1(C(=O)Nc2ccc3c(c2)OCCO3)CSCC(=O)N1CC(F)(F)F (stereo not given),.,.,.,-,.,.
Cc1cccc(Cn2nnc3c2C(=O)c2ccccc2C3=O)c1,-,-,-,51,-,-
CCCCNC(=O)C1(C)CCCCCN1Cc1cccc2c(OC)cc(C(=O)OCC)cc12 (stereo not given),.,.,.,-,.,.
CC(C)S(=O)(=O)N1CCCC(c2cc(C(=O)NCc3ccccc3)no2)C1 (stereo not given),.,.,.,-,.,.
O=C(CCl)N(O)c1ccc(C=Cc2ccccc2)cc1,.,.,.,51,.,.
SMILES,FLuc inhib CS,NF-kB expr up,APP 5'UTR act,TRAIL sens C8,FLuc act counter,PPC-1+TRAIL kill
C[C@@H]1O[C@H](CCc2cccc(Cl)c2)CC2=C1C(=O)OC(C)(C)O2,.,.,.,-,.,.
Clc1ccc(-n2ncc3c(N4CCCC4)ncnc32)cc1,75,-,161,55,-,-
CC1=NNC(=O)/C1=C\c1cn(-c2ccccc2)nc1-c1ccccc1,-,-,-,63,-,-
COc1ccccc1/C=C/C(=O)Nc1ccc2c(c1)CCC2,-,7.8,176,-,-,-
O=C(CC(Nc1ccc(F)cc1)C(=O)O)c1ccccc1 (stereo not given),86.8,5.71,-,59.8,-,-
COC(=O)[C@@]12C[C@@H](CC(=O)NCCc3ccccc3OC)C(=O)N(Cc3cccc4ccccc34)C1=CCC(C)(C)C2,.,.,.,-,.,.
O=[N+]([O-])c1ccc2nc(/C=C/c3ccc(Cl)cc3)[nH]c2c1,-,-,136,-,-,-
Cc1ccc(N/C=C(/C#N)c2ccsc2)cc1C,-,5.2,-,-,-,-
COc1ccc(C(=O)c2cc([N+](=O)[O-])ccc2N2CCOCC2)cc1,-,3.4,-,-,-,-
O=C(/C=C\c1ccccc1OC(=O)c1ccccc1F)c1cc2ccccc2o1,-,4.3,-,-,-,-
Cc1ccccc1-c1cc(-c2ccccc2O)on1,-,9.7,197,-,-,-
CCCCn1nnnc1C1(C)CCC(=O)N1Cc1ccc(C)cc1 (stereo not given),.,.,.,-,.,.
N#Cc1c(N)[nH]c(C(=O)c2ccccc2)c1-c1ccc(Cl)cc1,.,.,.,-,.,.
CC(C)c1nnc(NC(=O)c2ccc3ccccc3c2)s1,.,.,.,-,.,.
Cc1ccc2c(c1)-c1nc3ccccc3cc1C2=NC1CCCCC1,-,3.7,-,51,-,-
O=[N+]([O-])c1ccccc1-c1nc(-c2ccc(Br)o2)no1,-,-,160,-,-,-
Cc1cc(/C=C2/NC(=O)N(c3ccccc3)C2=O)c(C)n1-c1cccnc1,-,-,-,-,-,-
CN(C)S(=O)(=O)c1cccc(-c2cn3cc(Cl)ccc3n2)c1,-,-,-,-,-,-
N#C/C(=N\Nc1ccccc1)C(=N)N1CCOCC1,-,-,-,-,-,-
CCCS(=O)(=O)NC(=O)C1(C)CCN(C(=O)Cc2cccc(OC)c2)C1 (stereo not given),.,.,.,-,.,.
Cc1cc2nc(-c3ccc(SCC(=O)Nc4ccc(S(=O)(=O)NC5CC5)cc4)nc3)[nH]c2cc1C,86,5.9,-,84,-,52
CC1(Oc2ccccc2-c2ccno2)CCN(Cc2csc3ccccc23)C1 (stereo not given),.,.,.,-,.,.
O=C(/C=C/c1cccs1)Nc1nccs1,-,-,-,-,-,-
O=S1(=O)CC(N2CCCCC2)CN1Cc1cn(Cc2ccc(C(F)(F)F)cc2)nn1 (stereo not given),.,.,.,-,.,.
c1ccc(CN2CCC3CC2c2c3cccc2N2CCOCC2)cc1 (stereo not given),.,.,.,-,.,.
SMILES,FLuc inhib CS,NF-kB expr up,APP 5'UTR act,TRAIL sens C8,FLuc act counter,PPC-1+TRAIL kill
CC1=NN(c2nc(-c3ccc(C)cc3)cs2)C(=O)C1N=Nc1ccccc1O (stereo not given),-,-,-,-,-,-
COCn1c(COc2ccc3ccccc3c2)nc2ccccc21,60,3.9,-,-,-,-
CCOC(=O)[C@]12CCCC=C1N(Cc1ccc(Cl)cc1Cl)C(=O)[C@H](CC(=O)N1CCN(C(=O)c3ccco3)CC1)C2,.,.,.,-,.,.
COc1ccc(C(=O)Nc2cc(OC)cc(OC)c2)cc1,66.2,-,-,-,-,-
CCOC(=O)C1(C)CCN1C(=O)c1ccc(SC(F)(F)F)cc1 (stereo not given),.,.,.,-,.,.
Cc1ccc(-n2[nH]c(C)c(C=Nc3ccc4[nH]c(=O)[nH]c4c3)c2=O)cc1C,-,-,-,51.3,-,-
CCN1CCN(CCNC(=O)c2ccc3c(c2)N(Cc2ccc(F)cc2)C(=O)/C(=C/c2ccccc2)S3)CC1,-,-,-,57,-,-
CC(C)C[C@H]1CN(CCCC[C@H]2CNC(=O)C(=O)N2CCc2ccc(O)cc2)C(=O)C(=O)N1CCC1CCCCC1,.,.,.,-,.,.

# Assay outcomes: PubChem BioAssay, several laboratories
